# Data as given in publication PMC7660780 (Journal of the American Heart Association: Cardiovascular …, 2020).
# Where “and” joins values, the source holds several entries; their conditions need not be identical. Identical values can stand only once. Entries after “also recorded” stand apart in the source; their conditions may differ.
# Columns and labels:
# Assay type in all cases: in vivo, human
# [1] = system: ADP‐induced platelet aggregation (20 μmol/L); assay: Ex vivo inhibition of ADP-induced platelet aggregation; conditions: healthy volunteers
# Outline: (§1)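 Each participant got a single SC deltoid dose. Blood was drawn at baseline and at set times to 24 h into PPACK (100 μmol/L final). PRP was spun at 600 g or 300 g for 5 min at RT, and PPP at 2000 g for 9 min. High PRP counts were lowered with PPP. Turbidometric aggregation used 20 μmol/L ADP. IPA is the % fall in primary slope (≥15 s, 0.5 s sampling) versus the baseline sample, reported as mean±SD.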
# [2] = system: ADP‐induced platelet aggregation (20 μmol/L); assay: Ex vivo inhibition of ADP-induced platelet aggregation; conditions: for IPA Mean (SD): 15 min post-dose; for IPA of the 1 participant who did not achieve the BED: 0.075 mg/kg SC dose escalation
# [3] = system: ADP‐induced platelet aggregation (20 μmol/L)
# Outline: as §1
# [4] = RUC‐4 whole blood levels by LC-MS/MS; conditions: dose‐expansion group 0.075 mg/kg SC
# [5] = Population pharmacokinetic model
# [6] = system: ADP‐induced platelet aggregation (20 μmol/L); assay: Population pharmacodynamic model; conditions: for IC50: value ± spread as printed in pharmacokinetic data section
# [7] = Safety measures in healthy volunteers; conditions: HVs
# Outline: (§2)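 The trial was double-blind, placebo-controlled and dose-escalating. In each cohort, 2 sentinels were dosed, then 5 more were randomized 4:1 to drug or placebo. Each received a single weight-based SC deltoid injection of 0.18–0.52 mL, followed by 15 min gentle pressure. Injection site checks, platelet counts, laboratory tests and clinical assessments ran at set times through 24 h and at 7 days. Adverse events were graded by CTCAE.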
# [8] = Safety measures in patients with stable CAD receiving aspirin; conditions: stable CAD on aspirin
# Outline: as §2
# [9] = Safety and tolerability, summary statements over the whole study
# Outline: as §2
# [10] = stable CAD on aspirin, 0.075 mg/kg SC, dose escalation
# [11] = 0.075 mg/kg SC, HVs and patients with stable CAD taking aspirin
# [12] = dose escalation 0.04 mg/kg (n=2)
# [13] = dose escalation 0.05 mg/kg (n=6)
# [14] = dose escalation 0.075 mg/kg (n=6)
# [15] = dose expansion 0.075 mg/kg (n=12)
smiles,measurement,setting,value
NCC(=O)Nc1cncc(-c2nn3c(=O)cc(N4CCNCC4)nc3s2)c1 [RUC‐4],IPA mean±SD,"[1]; 0.05 mg/kg SC (n=6), 15 minutes",71.8%±15.0%
same,return of IPA toward baseline,[1]; 0.075 mg/kg SC,≤ 4 h
same,IPA mean±SD,"[1]; 0.075 mg/kg SC (n=6), 15 minutes, 0.075 mg/kg",84.7%±16.7% and 84.7%
same,IPA median,"[1]; 0.075 mg/kg SC, 15 minutes",88.0%
same,IPA of the individual participants not achieving the BED,"[1]; 0.075 mg/kg SC, 15 minutes, 0.075 mg/kg",76.5% and 55.8%
same,IPA of the individual participants not achieving the BED,"[1]; 0.075 mg/kg SC, 30 minutes postdose, 0.075 mg/kg",68.6% and 73.1%
same,IPA of the one CAD participant with much higher whole blood levels,"[2]; dose‐expansion group 0.075 mg/kg SC, 5, 15, 30, and 60 minutes time points",100%
same,IPA Mean (SD),"[2]; stable CAD on aspirin, 0.04 mg/kg SC, 0.04 mg/kg",53.6%±17.0%
same,IPA Mean (SD),"[2]; stable CAD on aspirin, 0.05 mg/kg SC, 0.05 mg/kg",76.9%±10.6%
same,IPA of the 1 participant who did not achieve the BED,"[2]; stable CAD on aspirin, 15 minutes",65.4%
same,IPA of the 1 participant who did not achieve the BED,"[2]; stable CAD on aspirin, 30 minutes",86.5%
same,participants achieving the BED,[2]; [10],5 of 6
same,return of IPA toward baseline,[2]; [10],≤ 4 h
same,participants achieving the BED,"[2]; stable CAD on aspirin, 0.075 mg/kg SC, dose expansion, additional participants",6 of the 12
same,IPA mean±SD,"[2]; stable CAD on aspirin, 0.075 mg/kg SC, high‐weight group, 15 minutes",88.0%±14.4%
same,IPA mean±SD,"[2]; stable CAD on aspirin, 0.075 mg/kg SC, high‐weight group, 30 minutes",85.4%±21.0
same,IPA mean±SD,"[2]; stable CAD on aspirin, 0.075 mg/kg SC, low‐weight group, 15 minutes",63.2%±21.4%
same,IPA mean±SD,"[2]; stable CAD on aspirin, 0.075 mg/kg SC, low‐weight group, 30 minutes",67.8%±14.7%
same,platelet inhibition (high‐grade),[3]; [11],> 80%
same,time to onset of high-grade platelet inhibition,[3]; [11],< 15 min
same,time within which platelet inhibition largely resolved,[3]; [11],≤ 2 h
same,time to peak of blood drug levels and platelet inhibition,[3]; subcutaneous administration,≤ 15 min
same,time to onset of high-grade inhibition of platelet aggregation,"[3]; subcutaneous, 20 μmol/L of ADP",< 15 min
same,time to return of IPA toward baseline,"[3]; subcutaneous, 20 μmol/L of ADP",≤ 2 h
same,inhibition of platelet aggregation (high‐grade),"[3]; subcutaneous, 20 μmol/L of ADP, across the study populations",> 80%
same,"whole blood level of RUC‐4, group mean excluding the outlying participant",[4]; 5 minutes,26.8 ± 26.5 ng/mL
same,"whole blood level of RUC‐4, one CAD participant with much higher levels",[4]; 5 minutes,384 ng/mL
same,"whole blood level of RUC‐4, group mean excluding the outlying participant",[4]; 15 minutes,74.3 ± 38.6 ng/mL
same,"whole blood level of RUC‐4, one CAD participant with much higher levels",[4]; 15 minutes,> 500 ng/mL
same,"whole blood level of RUC‐4, group mean excluding the outlying participant",[4]; 30 minutes,71.3 ± 30.5 ng/mL
same,"whole blood level of RUC‐4, one CAD participant with much higher levels",[4]; 30 minutes,307 ng/mL
same,"whole blood level of RUC‐4, group mean excluding the outlying participant",[4]; 60 minutes,40.3 ± 7.3 ng/mL
same,"whole blood level of RUC‐4, one CAD participant with much higher levels",[4]; 60 minutes,131 ng/mL
same,"Vp/F (apparent peripheral volume of distribution), geometric mean","[5]; SC, All Subjects",221 L
same,effect of aspirin on RUC‐4 pharmacokinetics or pharmacodynamics,"[5]; pharmacokinetic and pharmacodynamic models, covariate aspirin",did not significantly affect
same,"IC50, geometric mean",[6]; cohort with aspirin,0.0338 µg/mL
same,"IC50, geometric mean",[6]; cohort without aspirin,0.0342 µg/mL
same,gamma (coefficient),[6]; sigmoidal Emax model,1.31
same,IC50,[6]; with aspirin,0.0347 ± 0.0079 µg/mL
same,IC50,[6]; without aspirin,0.0348 ± 0.0067 µg/mL
same,No. of TESAEs,[7]; 0.05 mg/kg (n=6),0
same,Patients reporting a TEAE of bruising at the injection site,[7]; 0.05 mg/kg (n=6),0 (0.0) n (%)
same,Patients reporting a non‐AE bruising at the injection site event,[7]; 0.05 mg/kg (n=6),2 (33.3) n (%)
same,Patients reporting at least 1 bleeding AE,[7]; 0.05 mg/kg (n=6),0 (0.0) n (%)
same,Patients reporting at least 1 injection site reaction adverse event,[7]; 0.05 mg/kg (n=6),0 (0.0) n (%)
same,Patients reporting at least 1 related TEAE with CTCAE grade ≥3,[7]; 0.05 mg/kg (n=6),0 (0.0) n (%)
same,"non‐AE bruising at the injection site, Grade 1",[7]; 0.05 mg/kg (n=6),2 (33.3) n (%)
same,"non‐AE bruising at the injection site, Grade 2",[7]; 0.05 mg/kg (n=6),0 (0.0) n (%)
same,No. of TESAEs,[7]; 0.075 mg/kg (n=6),0
same,Patients reporting a TEAE of bruising at the injection site,[7]; 0.075 mg/kg (n=6),0 (0.0) n (%)
same,Patients reporting a non‐AE bruising at the injection site event,[7]; 0.075 mg/kg (n=6),0 (0.0) n (%)
same,Patients reporting at least 1 bleeding AE,[7]; 0.075 mg/kg (n=6),0 (0.0) n (%)
same,Patients reporting at least 1 injection site reaction adverse event,[7]; 0.075 mg/kg (n=6),0 (0.0) n (%)
same,Patients reporting at least 1 related TEAE with CTCAE grade ≥3,[7]; 0.075 mg/kg (n=6),0 (0.0) n (%)
same,"non‐AE bruising at the injection site, Grade 1",[7]; 0.075 mg/kg (n=6),0 (0.0) n (%)
same,"non‐AE bruising at the injection site, Grade 2",[7]; 0.075 mg/kg (n=6),0 (0.0) n (%)
same,No. of TESAEs,[8]; [12],0
same,Patients reporting a TEAE of bruising at the injection site,[8]; [12],0 (0.0) n (%)
same,Patients reporting a non‐AE bruising at the injection site event,[8]; [12],0 (0.0) n (%)
same,Patients reporting at least 1 bleeding AE,[8]; [12],0 (0.0) n (%)
same,Patients reporting at least 1 injection site reaction AE,[8]; [12],0 (0.0) n (%)
same,Patients reporting at least 1 related TEAE with CTCAE grade ≥3,[8]; [12],0 (0.0) n (%)
same,"non‐AE bruising at the injection site, Grade 1",[8]; [12],0 (0.0) n (%)
same,"non‐AE bruising at the injection site, Grade 2",[8]; [12],0 (0.0) n (%)
same,No. of TESAEs,[8]; [13],0
same,Patients reporting a TEAE of bruising at the injection site,[8]; [13],0 (0.0) n (%)
same,Patients reporting a non‐AE bruising at the injection site event,[8]; [13],2 (33.3) n (%)
same,Patients reporting at least 1 bleeding AE,[8]; [13],0 (0.0) n (%)
same,Patients reporting at least 1 injection site reaction AE,[8]; [13],0 (0.0) n (%)
same,Patients reporting at least 1 related TEAE with CTCAE grade ≥3,[8]; [13],0 (0.0) n (%)
same,"non‐AE bruising at the injection site, Grade 1",[8]; [13],2 (33.3) n (%)
same,"non‐AE bruising at the injection site, Grade 2",[8]; [13],0 (0.0) n (%)
same,No. of TESAEs,[8]; [14],0
same,Patients reporting a TEAE of bruising at the injection site,[8]; [14],0 (0.0) n (%)
same,Patients reporting a non‐AE bruising at the injection site event,[8]; [14],4 (66.7) n (%)
same,Patients reporting at least 1 bleeding AE,[8]; [14],0 (0.0) n (%)
same,Patients reporting at least 1 injection site reaction AE,[8]; [14],0 (0.0) n (%)
same,Patients reporting at least 1 related TEAE with CTCAE grade ≥3,[8]; [14],0 (0.0) n (%)
same,"non‐AE bruising at the injection site, Grade 1",[8]; [14],4 (66.7) n (%)
same,"non‐AE bruising at the injection site, Grade 2",[8]; [14],0 (0.0) n (%)
same,No. of TESAEs,[8]; [15],0
same,Patients reporting a TEAE of bruising at the injection site,[8]; [15],0 (0.0) n (%)
same,Patients reporting a non‐AE bruising at the injection site event,[8]; [15],5 (41.7) n (%)
same,Patients reporting at least 1 bleeding AE,[8]; [15],0 (0.0) n (%)
same,Patients reporting at least 1 injection site reaction AE,[8]; [15],0 (0.0) n (%)
same,Patients reporting at least 1 related TEAE with CTCAE grade ≥3,[8]; [15],0 (0.0) n (%)
same,"non‐AE bruising at the injection site, Grade 1",[8]; [15],5 (41.7) n (%)
same,"non‐AE bruising at the injection site, Grade 2",[8]; [15],0 (0.0) n (%)
same,No. of TESAEs,[8]; total RUC‐4 0.075 mg/kg (n=18),0
same,Patients reporting a TEAE of bruising at the injection site,[8]; total RUC‐4 0.075 mg/kg (n=18),0 (0.0) n (%)
same,Patients reporting a non‐AE bruising at the injection site event,[8]; total RUC‐4 0.075 mg/kg (n=18),9 (50.0) n (%)
same,Patients reporting at least 1 bleeding AE,[8]; total RUC‐4 0.075 mg/kg (n=18),0 (0.0) n (%)
same,Patients reporting at least 1 injection site reaction AE,[8]; total RUC‐4 0.075 mg/kg (n=18),0 (0.0) n (%)
same,Patients reporting at least 1 related TEAE with CTCAE grade ≥3,[8]; total RUC‐4 0.075 mg/kg (n=18),0 (0.0) n (%)
same,"non‐AE bruising at the injection site, Grade 1",[8]; total RUC‐4 0.075 mg/kg (n=18),9 (50.0) n (%)
same,"non‐AE bruising at the injection site, Grade 2",[8]; total RUC‐4 0.075 mg/kg (n=18),0 (0.0) n (%)
same,adverse events leading to study drug discontinuation,[9],none leading to study drug discontinuation
same,drug‐related changes in laboratory values,[9],no drug‐related changes in laboratory values
same,"injection site reactions (including bruising), severity",[9],mild
same,platelet counts during the course of treatment,[9],stable
same,"transient reduction in platelet count, single participant",[9],120 000 /μL
same,serious adverse events,[9]; SC 0.04-0.075 mg/kg,no serious adverse events; also recorded: No SAEs were observed
same,"bleeding events, number of patients",[9]; limited to the injection site,3 patients
same,severity of bleeding events,[9]; modified Bleeding Academic Research Consortium type 1,mild
